According to ChEMBL document CHEMBL1914346, “Discovery and synthesis of novel substituted benzocoumarins as orally active lipid modulating agents” (Bioorg Med Chem Lett, 2011):

tested on: Syrian golden hamster; assay: Antidyslipidemic activity in high fat diet-fed dyslipidemic syrian golden hamster model assessed as decrease in serum LDL level at 2.5 mg/kg relative to vehicle treated control; assay type: functional, Mesocricetus auratus; set-up: scale not given: the % may be the effect or the level left; settings: not given
Method in brief: (§1)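 Dose-response run on a separate set of high-fat/fructose-fed male Golden Syrian hamsters given oral doses of 2.5, 5, 10 and 25 mg/kg. Plasma TC, TG, HDL-C and LDL-C were measured by standard enzymatic methods on a clinical autoanalyzer. HDL/TC ratio was calculated. Results are % change relative to HFD-fed vehicle (gum acacia) controls.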

SMILES	Activity
COc1ccc(CN/C=C2\C=C(C=O)c3c(ccc4c(C)cc(=O)oc34)C2=O)cc1	3%

tested on: Syrian golden hamster; assay: Antidyslipidemic activity in high fat diet-fed dyslipidemic syrian golden hamster model assessed as decrease in serum triglyceride level at 10 mg/kg relative to vehicle treated control; assay type: functional, Mesocricetus auratus; set-up: scale not given: the % may be the effect or the level left; settings: not given; method in brief: as §1

SMILES	Activity
COc1ccc(CN/C=C2\C=C(C=O)c3c(ccc4c(C)cc(=O)oc34)C2=O)cc1	58%

target: T1, 3-hydroxy-3-methylglutaryl-coenzyme A reductase (Homo sapiens) (UniProt P04035); assay: Inhibition of HMG-CoA reductase using HMG-CoA as substrate at 25 uM; settings: not given
T1 sequence (whole entry): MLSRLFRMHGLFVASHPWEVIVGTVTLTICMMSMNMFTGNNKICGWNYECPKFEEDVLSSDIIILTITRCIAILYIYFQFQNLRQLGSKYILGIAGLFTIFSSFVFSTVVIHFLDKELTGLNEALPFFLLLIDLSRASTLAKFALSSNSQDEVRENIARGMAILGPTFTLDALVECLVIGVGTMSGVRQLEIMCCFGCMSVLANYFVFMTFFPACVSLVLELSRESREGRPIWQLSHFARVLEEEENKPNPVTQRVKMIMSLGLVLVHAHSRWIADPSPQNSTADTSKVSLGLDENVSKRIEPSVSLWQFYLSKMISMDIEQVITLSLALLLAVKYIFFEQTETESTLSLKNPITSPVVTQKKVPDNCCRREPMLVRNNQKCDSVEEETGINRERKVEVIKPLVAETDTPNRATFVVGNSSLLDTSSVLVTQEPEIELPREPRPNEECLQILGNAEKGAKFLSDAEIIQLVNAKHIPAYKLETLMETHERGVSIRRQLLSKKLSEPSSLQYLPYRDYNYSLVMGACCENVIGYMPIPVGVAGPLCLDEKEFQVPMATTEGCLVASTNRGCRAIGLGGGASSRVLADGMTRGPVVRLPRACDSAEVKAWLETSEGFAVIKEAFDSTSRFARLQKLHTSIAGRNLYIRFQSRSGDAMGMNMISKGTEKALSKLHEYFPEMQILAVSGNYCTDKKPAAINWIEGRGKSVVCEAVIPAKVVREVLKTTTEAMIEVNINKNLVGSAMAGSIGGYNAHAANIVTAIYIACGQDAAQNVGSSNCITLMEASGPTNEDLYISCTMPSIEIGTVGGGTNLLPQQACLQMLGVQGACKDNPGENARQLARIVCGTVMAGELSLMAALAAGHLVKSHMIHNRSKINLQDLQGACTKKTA
Method in brief: (§2)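 HMG-CoA reductase kit assay using supplied HMGR enzyme, HMG-CoA substrate, NADPH and assay buffer. Test concentrations were 5, 10, 25, 50 and 100 µM, with % inhibition recorded at each.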

SMILES	inhibition
COc1ccc(CN/C=C2\C=C(C=O)c3c(ccc4c(C)cc(=O)oc34)C2=O)cc1	40.3%

tested on: Syrian golden hamster; assay: Antidyslipidemic activity in high fat diet-fed dyslipidemic syrian golden hamster model assessed as decrease in serum triglyceride level at 25 mg/kg relative to vehicle treated control; assay type: functional, Mesocricetus auratus; set-up: scale not given: the % may be the effect or the level left; settings: not given; method in brief: as §1

SMILES	Activity
COc1ccc(CN/C=C2\C=C(C=O)c3c(ccc4c(C)cc(=O)oc34)C2=O)cc1	61%

tested on: Syrian golden hamster; assay: Antidyslipidemic activity in high fat diet-fed dyslipidemic syrian golden hamster model assessed as decrease in serum triglyceride level at 5 mg/kg relative to vehicle treated control; assay type: functional, Mesocricetus auratus; set-up: scale not given: the % may be the effect or the level left; settings: not given; method in brief: as §1

SMILES	Activity
COc1ccc(CN/C=C2\C=C(C=O)c3c(ccc4c(C)cc(=O)oc34)C2=O)cc1	38%

tested on: Syrian golden hamster; assay: Antidyslipidemic activity in high fat diet-fed dyslipidemic syrian golden hamster model assessed as decrease in serum LDL level at 5 mg/kg relative to vehicle treated control; assay type: functional, Mesocricetus auratus; set-up: scale not given: the % may be the effect or the level left; settings: not given; method in brief: as §1

SMILES	Activity
COc1ccc(CN/C=C2\C=C(C=O)c3c(ccc4c(C)cc(=O)oc34)C2=O)cc1	8%

tested on: Syrian golden hamster; assay: Antidyslipidemic activity in high fat diet-fed dyslipidemic syrian golden hamster model assessed as decrease in serum total cholesterol level at 10 mg/kg, po administered once daily for 7 days relative to vehicle treated control; assay type: functional, Mesocricetus auratus; set-up: scale not given: the % may be the effect or the level left; settings: not given
Method in brief: (§3)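 Male Golden Syrian hamsters, 12 weeks old, 110 ± 10 g, eight per group, fed high-fat diet plus fructose daily on days 1–10. Oral dosing once daily on days 4–10 in 0.1% gum acacia; HFD-fed vehicle animals served as controls. After the last dose, retro-orbital blood was taken into EDTA and plasma lipids were measured enzymatically on an autoanalyzer. Results are % change versus HFD controls; t-test/ANOVA, p<0.05.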

SMILES	Activity
COc1ccc(CN/C=C2\C=C(C=O)c3c(ccc4c(C)cc(=O)oc34)C2=O)cc1	47%

tested on: Syrian golden hamster; assay: Antidyslipidemic activity in high fat diet-fed dyslipidemic syrian golden hamster model assessed as decrease in serum total cholesterol level at 25 mg/kg relative to vehicle treated control; assay type: functional, Mesocricetus auratus; set-up: scale not given: the % may be the effect or the level left; settings: not given; method in brief: as §1

SMILES	Activity
COc1ccc(CN/C=C2\C=C(C=O)c3c(ccc4c(C)cc(=O)oc34)C2=O)cc1	45%

tested on: Syrian golden hamster; assay: Antidyslipidemic activity in high fat diet-fed dyslipidemic syrian golden hamster model assessed as increase in serum ratio of serum HDL/total cholesterol level at 10 mg/kg, po administered once daily for 7 days relative to vehicle treated control; assay type: functional, Mesocricetus auratus; settings: not given; method in brief: as §3

SMILES	Activity
COc1ccc(CN/C=C2\C=C(C=O)c3c(ccc4c(C)cc(=O)oc34)C2=O)cc1	80%

tested on: Syrian golden hamster; assay: Toxicity in syrian golden hamster; assay type: organism-based, Mesocricetus auratus; settings: in vivo
Method in brief: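 HFD-fed male Golden Syrian hamsters, eight per group, dosed orally at 10 mg/kg once daily for 7 days in 0.1% gum acacia. Body weight was recorded daily and food intake was monitored, then compared with HFD vehicle controls.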

SMILES	Activity
COc1ccc(CN/C=C2\C=C(C=O)c3c(ccc4c(C)cc(=O)oc34)C2=O)cc1	Non-toxic

target: T1, 3-hydroxy-3-methylglutaryl-coenzyme A reductase (Homo sapiens); assay: Inhibition of HMG-CoA reductase using HMG-CoA as substrate at 10 uM; settings: not given; method in brief: as §2

SMILES	inhibition
COc1ccc(CN/C=C2\C=C(C=O)c3c(ccc4c(C)cc(=O)oc34)C2=O)cc1	34.2%

tested on: not listed separately; assay: Antioxidant activity assessed as trolox equivalent by TEAC assay; assay type: functional; settings: not given

SMILES	Activity
COc1ccc(CN/C=C2\C=C(C=O)c3c(ccc4c(C)cc(=O)oc34)C2=O)cc1	1.36 mM

target: T1, 3-hydroxy-3-methylglutaryl-coenzyme A reductase (Homo sapiens); assay: Inhibition of HMG-CoA reductase using HMG-CoA as substrate at 50 uM; settings: not given; method in brief: as §2

SMILES	inhibition
COc1ccc(CN/C=C2\C=C(C=O)c3c(ccc4c(C)cc(=O)oc34)C2=O)cc1	50.1%

tested on: Syrian golden hamster; assay: Antidyslipidemic activity in high fat diet-fed dyslipidemic syrian golden hamster model assessed as increase in serum ratio of HDL/total cholesterol level at 2.5 mg/kg relative to vehicle treated control; assay type: functional, Mesocricetus auratus; settings: not given; method in brief: as §1

SMILES	Activity
COc1ccc(CN/C=C2\C=C(C=O)c3c(ccc4c(C)cc(=O)oc34)C2=O)cc1	18%

tested on: Syrian golden hamster; assay: Antidyslipidemic activity in high fat diet-fed dyslipidemic syrian golden hamster model assessed as increase in serum HDL level at 10 mg/kg, po administered once daily for 7 days relative to vehicle treated control; assay type: functional, Mesocricetus auratus; settings: not given; method in brief: as §3

SMILES	Activity
COc1ccc(CN/C=C2\C=C(C=O)c3c(ccc4c(C)cc(=O)oc34)C2=O)cc1	1%

tested on: Syrian golden hamster; assay: Antidyslipidemic activity in high fat diet-fed dyslipidemic syrian golden hamster model assessed as increase in serum ratio of HDL/total cholesterol level at 5 mg/kg relative to vehicle treated control; assay type: functional, Mesocricetus auratus; settings: not given; method in brief: as §1

SMILES	Activity
COc1ccc(CN/C=C2\C=C(C=O)c3c(ccc4c(C)cc(=O)oc34)C2=O)cc1	26%

tested on: Syrian golden hamster; assay: Antidyslipidemic activity in high fat diet-fed dyslipidemic syrian golden hamster model assessed as decrease in serum total cholesterol level at 10 mg/kg relative to vehicle treated control; assay type: functional, Mesocricetus auratus; set-up: scale not given: the % may be the effect or the level left; settings: not given; method in brief: as §1

SMILES	Activity
COc1ccc(CN/C=C2\C=C(C=O)c3c(ccc4c(C)cc(=O)oc34)C2=O)cc1	39%

tested on: Syrian golden hamster; assay: Antidyslipidemic activity in high fat diet-fed dyslipidemic syrian golden hamster model assessed as decrease in serum total cholesterol level at 2.5 mg/kg relative to vehicle treated control; assay type: functional, Mesocricetus auratus; set-up: scale not given: the % may be the effect or the level left; settings: not given; method in brief: as §1

SMILES	Activity
COc1ccc(CN/C=C2\C=C(C=O)c3c(ccc4c(C)cc(=O)oc34)C2=O)cc1	19%

tested on: Syrian golden hamster; assay: Antidyslipidemic activity in high fat diet-fed dyslipidemic syrian golden hamster model assessed as decrease in serum triglyceride level at 2.5 mg/kg relative to vehicle treated control; assay type: functional, Mesocricetus auratus; set-up: scale not given: the % may be the effect or the level left; settings: not given; method in brief: as §1

SMILES	Activity
COc1ccc(CN/C=C2\C=C(C=O)c3c(ccc4c(C)cc(=O)oc34)C2=O)cc1	35%

tested on: Syrian golden hamster; assay: Antidyslipidemic activity in high fat diet-fed dyslipidemic syrian golden hamster model assessed as decrease in serum LDL level at 25 mg/kg relative to vehicle treated control; assay type: functional, Mesocricetus auratus; set-up: scale not given: the % may be the effect or the level left; settings: not given; method in brief: as §1

SMILES	Activity
COc1ccc(CN/C=C2\C=C(C=O)c3c(ccc4c(C)cc(=O)oc34)C2=O)cc1	19%

target: T1, 3-hydroxy-3-methylglutaryl-coenzyme A reductase (Homo sapiens); assay: Inhibition of HMG-CoA reductase using HMG-CoA as substrate at 100 uM; settings: not given; method in brief: as §2

SMILES	inhibition
COc1ccc(CN/C=C2\C=C(C=O)c3c(ccc4c(C)cc(=O)oc34)C2=O)cc1	63.8%

tested on: Syrian golden hamster; assay: Antidyslipidemic activity in high fat diet-fed dyslipidemic syrian golden hamster model assessed as decrease in serum triglyceride level at 10 mg/kg, po administered once daily for 7 days relative to vehicle treated control; assay type: functional, Mesocricetus auratus; set-up: scale not given: the % may be the effect or the level left; settings: not given; method in brief: as §3

SMILES	Activity
COc1ccc(CN/C=C2\C=C(C=O)c3c(ccc4c(C)cc(=O)oc34)C2=O)cc1	70%

target: T1, 3-hydroxy-3-methylglutaryl-coenzyme A reductase (Homo sapiens); assay: Inhibition of HMG-CoA reductase using HMG-CoA as substrate at 5 uM; settings: not given; method in brief: as §2

SMILES	inhibition
COc1ccc(CN/C=C2\C=C(C=O)c3c(ccc4c(C)cc(=O)oc34)C2=O)cc1	26.1%

tested on: Syrian golden hamster; assay: Antidyslipidemic activity in high fat diet-fed dyslipidemic syrian golden hamster model assessed as decrease in serum total cholesterol level at 5 mg/kg relative to vehicle treated control; assay type: functional, Mesocricetus auratus; set-up: scale not given: the % may be the effect or the level left; settings: not given; method in brief: as §1

SMILES	Activity
COc1ccc(CN/C=C2\C=C(C=O)c3c(ccc4c(C)cc(=O)oc34)C2=O)cc1	18%

tested on: Syrian golden hamster; assay: Antidyslipidemic activity in high fat diet-fed dyslipidemic syrian golden hamster model assessed as decrease in serum LDL level at 10 mg/kg relative to vehicle treated control; assay type: functional, Mesocricetus auratus; set-up: scale not given: the % may be the effect or the level left; settings: not given; method in brief: as §1

SMILES	Activity
COc1ccc(CN/C=C2\C=C(C=O)c3c(ccc4c(C)cc(=O)oc34)C2=O)cc1	14%

tested on: Syrian golden hamster; assay: Antidyslipidemic activity in high fat diet-fed dyslipidemic syrian golden hamster model assessed as increase in serum ratio of HDL/total cholesterol level at 25 mg/kg relative to vehicle treated control; assay type: functional, Mesocricetus auratus; settings: not given; method in brief: as §1

SMILES	Activity
COc1ccc(CN/C=C2\C=C(C=O)c3c(ccc4c(C)cc(=O)oc34)C2=O)cc1	86%

tested on: Syrian golden hamster; assay: Antidyslipidemic activity in high fat diet-fed dyslipidemic syrian golden hamster model assessed as decrease in serum LDL level at 10 mg/kg, po administered once daily for 7 days relative to vehicle treated control; assay type: functional, Mesocricetus auratus; set-up: scale not given: the % may be the effect or the level left; settings: not given; method in brief: as §3

SMILES	Activity
COc1ccc(CN/C=C2\C=C(C=O)c3c(ccc4c(C)cc(=O)oc34)C2=O)cc1	54%

tested on: Syrian golden hamster; assay: Antidyslipidemic activity in high fat diet-fed dyslipidemic syrian golden hamster model assessed as increase in serum ratio of HDL/total cholesterol level at 10 mg/kg relative to vehicle treated control; assay type: functional, Mesocricetus auratus; settings: not given; method in brief: as §1

SMILES	Activity
COc1ccc(CN/C=C2\C=C(C=O)c3c(ccc4c(C)cc(=O)oc34)C2=O)cc1	71%
